Compound activity from PubChem BioAssay.
Ecoli tolC: growth inhibitors of E. coli BW25113 tolC mutant | OD615 | growth inhibition, % at 10 µM (by protocol) | 65,000 compounds, 2.2% hits | AID 573;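 active means growth inhibition at or above a cutoff equal to the mean over every tested compound plus 3 SD, cut at about 60% in these data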;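 further: growth measured after 20 h incubation at 37 °C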
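Signal: optical density read at 615 nm; Assay system: E. coli ΔtolC::kan strain BW25113; Times: 20 h incubation with compound, 37 °C; Dosing: 10 µM final, single dose.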
PostGolgi ctrl: growth of the yeast control strain, post-Golgi counter-screen; efflux-deficient yeast background strain, growth absorbance A615, 16 h; 98,000 compounds, 5% hits; AID 738; inhibition, % at 10 µM
PostGolgi yeast: growth inhibition of a yeast mutant, post-Golgi transport screen | AID 739 | 98,000 compounds, 0.9% hits | post-Golgi transport phenotypic cell assay | inhibition, % at 10 µM;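 further: yeast cells grown in 1536-well plates; yeast grown about 18 h at 30C before absorbance read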
EphB4 ephrin blk: blocks human EphB4 binding to ephrin-B2. P54760. EphB4 LBD / TNYL-RAW-Alexa532 peptide, fluorescence polarization. inhibition, % at 7 µM. 97,000 compounds, 0.15% hits;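 active means inhibition above the screen-wide mean inhibition plus 3 SD, cut at about 15% in these data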
E coli WT exp: growth inhibitors of E. coli BW25113 wild type; growth inhibition, % at 100 µM; OD600 absorbance; 98,000 compounds, 0.15% hits;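 active means growth inhibition above about 50% at one test dose, limit read from the data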;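 further: growth measured after 20 h incubation at 37 °C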
A number is an active result; n = inactive; x = not tested or not shown. Sampled rows, rich in hits. Any-hit rate of the full collection: about 6%. Unless noted, no stated cut-off is given here; in the data, active means inhibition above about 30%; inactive means the rest.

SMILES | Ecoli tolC | PostGolgi ctrl | PostGolgi yeast | EphB4 ephrin blk | E coli WT exp
COC(=O)c1c(C(=O)OC)c(-c2ccc(Cl)c(Cl)c2)n2c1CCC2 | x | 36 | n | n | n
Cc1cccc(S(=O)(=O)Nc2ccc(C)c3c2OC(C)(C)C3)c1 | x | n | n | n | n
CC(C)OC(=O)c1c2nc3ccccc3nc2n2c1[nH]c(=O)c1ccccc12 | n | 71 | 34 | n | n
C=CCNC(=S)NNC(=O)CCC(O)CCCCC (centres undefined) | x | n | n | n | n
O=S1(=O)C=C(Oc2ccc(F)cc2)c2ccccc21 | n | n | n | n | n
O=C1N2CCCc3cccc(c32)C12Nc1ccccc1S2 (centres undefined) | n | n | n | n | n
O=C(Nc1ccccc1N1CCCC1)c1cc2ccccc2o1 | n | 39 | n | n | n
CC(OC(=O)c1ccccc1NCc1ccco1)C(=O)Nc1ncc(Cl)cc1Cl (centres undefined) | 61.2 | n | n | x | n
CC(=O)c1c(C)n(-c2ccccc2)c2ccc(O)cc12 | n | n | n | n | n
O=C(Nc1cccc(Br)c1)c1cc2ccccc2o1 | 100 | n | n | n | n
Clc1ccc(Sc2cc(Cl)c(-c3ccccc3)nn2)cc1 | x | 59 | n | n | n
O=C(Nc1ccccc1Sc1ccccc1)c1ccccc1F | x | x | x | 16 | x
CCC(C)(C)n1nnnc1C(c1cc2ccc(OC)cc2[nH]c1=O)N1CCc2ccccc2C1 (centres undefined) | 78 | n | n | n | n
CCOc1cc(S(=O)(=O)Nc2cc(C)cc(C)c2)ccc1Cl | x | 39 | n | n | n
O=c1cc(CSc2ccc(S(=O)(=O)N3CCCCC3)cn2)nc2sccn12 | n | 73 | 79 | n | n
Cc1csc(NC(=O)c2ccccc2C(=O)O)n1 | n | n | n | n | n
COc1cccc(NS(=O)(=O)c2cc(C)ccc2OC)c1 | n | n | n | n | n
Cc1cccc(OCC(=O)Nc2ccc(S(=O)(=O)N3CCN(C)CC3)cc2)c1 | x | x | x | n | x
Cn1c(=O)oc2cc(S(=O)(=O)N3CCCC(C(=O)Nc4ccc5c(c4)OCCO5)C3)ccc21 (centres undefined) | n | 31 | n | n | n
Cc1cc(N)c(-n2cc3c(=O)n(C)c(=O)n(C)c3c2)cc1C | n | 32 | n | n | n
O=C1CC(Cc2ccccc2)C(=O)N1CCCn1ccnc1 (centres undefined) | x | n | n | n | n
Cc1nn(-c2ccccc2)c2sc(C(=O)N3CCCCC3)cc12 | n | n | n | n | n
Cc1c(SCCO)c(=O)[nH]c2cc3c(cc12)OCO3 | x | n | n | n | n
Cc1cc2nc(C3CCN(CC4COc5ccccc5O4)CC3)[nH]c2cc1C (centres undefined) | n | 34.3 | 40.6 | n | n
CCC(C)(C)n1nnnc1C(c1cc2ccc(OC)cc2[nH]c1=O)N1CCc2ccccc21 (centres undefined) | n | 40 | n | n | n
SMILES | Ecoli tolC | PostGolgi ctrl | PostGolgi yeast | EphB4 ephrin blk | E coli WT exp
CC1(C)CC(=O)C2=C(C1)c1c(ccc3ccccc13)NC2c1ccc(Br)o1 (centres undefined) | x | 69 | n | n | n
CCC(C)NC(=O)c1c(N)n(/N=C/c2ccccn2)c2nc3ccccc3nc12 (centres undefined) | n | 37 | n | n | n
COc1cccc(-c2cc(C(=O)N3CCCc4ccccc43)no2)c1 | n | 35 | n | n | n
CCOC(=O)C1=C(C)N=c2s/c(=C/c3ccccc3)c(=O)n2C1c1ccc(OC)c(OC)c1 (centres undefined) | x | n | n | n | n
O=C1C2C3C=CC(C3)C2C(=O)N1c1ccncc1 (centres undefined) | n | n | n | n | n
CC1(C)Cc2c(cnn2-c2ccccc2)-c2c1c1ccccc1n2CC(O)CBr (centres undefined) | x | 43.8 | n | n | n
COc1ccc(-c2cc(C(=O)N3CCCc4ccccc43)no2)cc1OC | n | n | n | n | n
CCn1c(SCC(=O)Nc2ccc(C)cc2)nnc1-c1ccc(O)cc1 | x | x | x | n | x
Cc1ccc2oc3nc(C)c(C(=O)Nc4cccc(C(F)(F)F)c4)cc3c(=O)c2c1 | x | n | n | n | n
Cc1cnc(C(=O)Nc2ccccc2-c2ccc(C)o2)cn1 | n | n | n | n | n
Cc1cc(=O)cc(C)n1-c1ccc2c(c1)nc(C)n2-c1ccccc1 | n | x | x | x | x
O=C(CN1C(=O)CCC1=O)Nc1nc(-c2ccccn2)cs1 | n | n | n | n | n
Cc1ccc2c(c1)c(C)c(C)n2CC(O)Cn1nc(C)c(Br)c1C (centres undefined) | 82 | n | n | n | n
COc1ccc(Cl)cc1NC(=O)C(C)N1CCN(C/C=C/c2ccccc2)CC1 (centres undefined) | x | n | 65 | n | n
O=C(Nc1ncccc1Cl)C(Sc1ccccc1)c1ccccc1 (centres undefined) | x | n | n | n | n
CCOC(=O)C1=C(C)N2C(=C(C#N)[C@@H]1c1ccc(C(=O)OC)cc1)SC[C@@]2(O)C(C)(C)C | x | n | n | n | n
O=C(NC1CCCCC1)c1sc(=S)n2c1[nH]c(=O)c1ccccc12 | 100 | 56 | n | n | n
CCc1ccc(N/C(SCc2ccccc2C)=C(/C#N)C(=O)NCc2ccco2)cc1 | x | n | n | n | n
CCc1cc(OCCCSc2nc(C)cc(=O)[nH]2)ccc1Cl | x | n | n | n | n
CCCCCCCCCC(=O)N/N=C/c1ccc(C)s1 | x | 32.7 | n | n | n
Cc1ccc2c(c1)N(C(=O)NC1CCCCC1)C(C)(C)CC2C (centres undefined) | x | n | n | n | n
Cc1ccc(C(=O)N2CCN(C3c4cccc5cccc(c45)C3NS(=O)(=O)c3ccccc3)CC2)cc1 (centres undefined) | x | n | n | n | n
Cc1ccc(-n2c(C)cc3c2CCCC3=O)cc1 | n | n | n | n | n
Cc1ccc(C(=O)c2coc3c2C(=O)C(=O)c2ccccc2-3)cc1 | x | 70.5 | 80.6 | n | n
O=[N+]([O-])c1ccc(-c2cnc(SCc3ccccc3Cl)[nH]2)cc1 | x | 42.2 | n | n | n
SMILES | Ecoli tolC | PostGolgi ctrl | PostGolgi yeast | EphB4 ephrin blk | E coli WT exp
CCC(C)(C)n1nnnc1C(c1cc2cc(OC)ccc2[nH]c1=O)N1CCc2ccccc21 (centres undefined) | n | n | n | n | n
C=CCSc1nnc(-c2ccncc2)n1-c1ccc(OCC)cc1 | n | 31.4 | n | n | n
CO/N=C/NC(=O)NOCc1c(Cl)cccc1Cl | x | 31.5 | n | n | n
N#Cc1cc(-c2ccccc2)nnc1Sc1ccc(Cl)cc1 | x | n | n | n | n
COc1ccc(C2(CN(C(C)=O)C(C)=O)CCCC2)cc1OC | n | 39 | n | n | n
Cc1nn(C(=O)c2c([N+](=O)[O-])cnn2C)c(C)c1Cl | x | x | x | n | x
COc1ccccc1NC(=O)c1cc(Sc2nncn2C)nc2ccccc12 | n | 33 | n | n | n
O=C(c1ccc(Br)o1)N1CCN(c2ccc3nnc(-c4ccccc4)n3n2)CC1 | n | n | n | n | n
CCOc1ccc2nc(Nc3nc4c(c(=O)[nH]3)CCC4)nc(C)c2c1 | n | x | x | x | x
COC(=O)c1c(C)n(-c2ccccc2)c2ccc(O)cc12 | n | 43 | n | n | n
CCOc1ccc(S(=O)(=O)Nc2cccc(Cl)c2)cc1 | 73 | x | x | n | x
O=C1C2C3C=CC(C3)C2C(=O)N1c1ncn[nH]1 (centres undefined) | n | 35 | n | n | n
COc1cccc(-c2cc(C(=O)N3CCCCC3C)no2)c1 (centres undefined) | n | n | n | n | n
CC(c1nnc(SCC(=O)c2c(N)n(C)c(=O)n(C)c2=O)n1-c1ccc(Cl)cc1)N(C)C (centres undefined) | n | 37.4 | n | n | n
COc1ccc(OCCCC(=O)N2CCCc3ccccc32)cc1 | n | 34 | n | n | n
CC(C)NC(=O)CSc1nc2ccccc2n1-c1ccccc1 | n | n | n | n | n
NC(=O)CSc1ncc(-c2ccccc2)[nH]1 | n | n | n | n | n
